Results from ChEMBL document CHEMBL4513216, “Probing the Open Global Health Chemical Diversity Library for Multistage-Active Starting Points for Next-Generation Antimalarials” (ACS Infect Dis, 2020).

Assay: Toxicity liver stage against HepG2, at 10uM
Assay type: cell-based
Design: test concentration 10 uM, cell line HepG2-A16-CD81EGFP
Details: human, HepG2-A16-CD81EGFP cells; read-out: INHIBITION
Procedure, shortened: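 Uninfected HepG2-A16-CD81EGFP cells, 3 × 10^3 per well, 1536-well, plated on prespotted compound at 10 μM final, parasite-free screening media added to match infected plates; puromycin 10 μM positive, DMSO 0.5% negative; run in parallel with 48 h PbLuc assay at 37 °C, 5% CO2; viability by CellTiter-Glo luminescence, normalized to controls.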

| Compound | cytotoxicity at 10 µM [%] |
| --- | --- |
| c1ccc2sc(N3CCCC4(CCOC4)C3)nc2c1 (stereo not given) | -5.08 |
| C[C@@H](O)CNc1c(NCc2ccco2)c(=O)c1=O | -7.58 |
| CN(C)CCn1c(=O)oc2ccc(NC(=O)CSc3ccccc3)cc21 | -3.51 |
| Cc1ncnc(NCC(C)N(C)c2ccccc2)c1C (stereo not given) | 60.3 |
| O=C(c1cc[nH]n1)N1CCC(c2cc(Nc3ccccn3)n[nH]2)CC1 | -37.1 |
| CC(=O)NCC1CCN(C(=O)NCCc2ccc(Cl)s2)CC1 | -6.19 |
| Cc1c(C(=O)NCCC(=O)N2CCCC2)oc2c(F)cccc12 | 5.87 |
| CCCS(=O)(=O)N1CCC2(CCC(=O)N(CCc3cccnc3)C2)CC1 | -4.92 |
| O=C([C@@H]1Cc2[nH]cnc2CN1Cc1cc2ccccc2o1)N1CCCC1 | 2.23 |
| CCC(=O)N1CCCN(C(=O)C2SCCc3sccc32)CC1 (stereo not given) | -8.98 |
| Cc1cc(C)c2[nH]c(C(=O)NCCN3CCOC3=O)c(C)c2c1 | -0.2 |
| CC(C)CN1CCCC1c1ccc(C(=O)Nc2ccc3[nH]nnc3c2)s1 (stereo not given) | 19.1 |
| Cc1nc(CCNC(C)c2ccc3c(c2)OCCCO3)cs1 (stereo not given) | 3.3 |
| COc1ccc(C)cc1CSCCn1nc2ccccn2c1=O | 1.03 |
| CCSc1cncc(N2CCC(C(=O)Nc3ccccn3)CC2)n1 | 26.3 |
| O=C(O)c1cccnc1CN1CCCCC1CCc1ccccn1 (stereo not given) | 7.4 |
| CC(NC(=O)Nc1cccnc1N1CCOCC1)c1ccccc1 (stereo not given) | 2.83 |
| O=C(NCCNc1cnccn1)N1CCCC(N2CCCC2)C1 (stereo not given) | -3.12 |
| Cc1cnn(CCNCc2ccccc2F)c1 | -9.54 |
| N#Cc1cccc(OCc2ccoc2C(=O)N2CCCCCC2)c1 | 9.91 |
| CC(C)c1ncc(Cl)c(C(=O)N2CCN3CCCCC3C2)n1 (stereo not given) | 4.77 |
| COCC1CN(C(=O)c2ccnnc2)Cc2ncnn2C1 (stereo not given) | -4.24 |

| Compound | cytotoxicity at 10 µM [%] |
| --- | --- |
| O=C(C1CCCN(Cc2ccccc2)C1)N1CCc2sccc2C1 (stereo not given) | 2.41 |
| COc1nc2c(cc1C(=O)NCCc1nc(C)c(C(=O)O)s1)CCC2 | 13.3 |
| COc1cccc(-c2ccnc3nc(N4CCCCC4)[nH]c(=O)c23)c1 | 7.97 |
| Cc1nc(CN2C[C@@H]3CN(C(=O)c4ccncc4)C[C@@H]3C2)cs1 | -108 |
| CN(C)C(=O)c1nn(C)c2c1CN(Cc1ccoc1)C2 | -6.28 |
| CC(C)(C)n1cc(C2=CCN(CCN3CCCCCC3)CC2)cn1 | -0.481 |
| Cc1cnc(N2CCOC3(CCCN(c4ncccn4)C3)C2)nc1 (stereo not given) | 9.19 |
| Cc1nnc(C2Cc3ccccc3CN2Cc2ncc(C(C)(C)C)o2)o1 (stereo not given) | 10 |
| CCn1nc(C)c2nnn(CC(=O)Nc3cccc(Cl)c3)c(=O)c21 | 4.47 |
| CS(=O)(=O)c1ccc(NC(=O)NC2(c3ccccc3)CCC2)cc1 | 5.64 |
| Cn1cncc1CN1CCCC1c1cncc(Oc2ccc(Cl)cc2)n1 (stereo not given) | 11 |
| O=C(c1ccc(-n2cnnc2)nc1)N1CCCC(O)(CO)CC1 (stereo not given) | -0.274 |
| Cc1ccc(CN2CCc3c(CN4CCCC4)n[nH]c3C2)s1 | 4.41 |
| c1ccc(CCN2CC(n3cccn3)C2)nc1 | -0.2 |
| CC(=O)N1CCN([C@@H]2CN(C(=O)c3ccccc3C)C[C@H]2O)CC1 | -3.79 |
| CC(=O)c1cn(CCC(=O)NCCC(=O)O)c2ccccc12 | 7.13 |
| CCOc1ncccc1CNC(=O)NCCNC(=O)c1ccco1 | 1.16 |
| CN(CCC(F)(F)F)C(=O)C1CSCN1C(=O)C(C)(C)C (stereo not given) | 9.07 |
| CC(C)n1ncc2c1NC(=O)C(C#N)C21CCCCC1 (stereo not given) | -0.47 |
| Cc1nc(C(=O)N2CCN(c3ncccn3)[C@@H]3CS(=O)(=O)C[C@@H]32)cs1 | 6.12 |
| CSc1ccccc1C(=O)N1C[C@@H]2CC[C@H]1CN(C(=O)N(C)C)C2 | -3.99 |
| CN(Cc1ncc(-c2ccccc2)o1)CC1CCCN1c1cccnn1 (stereo not given) | 3.75 |

| Compound | cytotoxicity at 10 µM [%] |
| --- | --- |
| CN(C)C(=O)NCc1nnc2n1CCN(Cc1ccsc1)C2 | 8.31 |
| Cn1cc(CN2CCOC(Cc3cccc(F)c3)C2)cn1 (stereo not given) | -2.62 |
| COc1cc(N2C[C@H]3CCN(CCN4CCCC4)C[C@H]3C2)ncn1 | 12 |
| Cn1ccnc1CC1CCCN(Cc2noc(C3CC3)n2)C1 (stereo not given) | -5.68 |
| CNC(=O)C1(c2cnccn2)CCCN1C(=O)c1ccccn1 (stereo not given) | 10.1 |
| O=C(c1cnn2c1OCCC2)N1CCN(C(=O)C2CCCO2)CC1 (stereo not given) | -6.19 |
| CCN(C(=O)c1nc2c(s1)CCCN2C)C(C)C | 4.37 |
| COCCN(C)C[C@@H]1CN(C(=O)c2ccc(=O)n(C)c2)C[C@@H]1CO | -11.1 |
| O=C(NCC1CC1)C1CN(C(=O)Nc2ccccc2)CC12CCOCC2 (stereo not given) | -82.6 |
| CCN(CC)C(=O)CSc1sc2c(O)cc(=O)[nH]c2c1C(N)=O | 0.488 |
| CC(=O)N1CCC(N2CCOC[C@H]2c2nc(C(C)(C)C)c[nH]2)CC1 | 6.51 |
| O=C1CN(C(=O)CSC2CCCc3ccccc32)CCN1 (stereo not given) | -9.45 |
| Cc1cccc(CN2C[C@@H]3COC[C@]3(CNC(=O)c3ccsc3)C2)n1 | -1.85 |
| Cc1noc([C@H]2C[C@@H]3CCN(C(=O)C4CCOCC4)C[C@H]3O2)n1 | 7.62 |
| CN(CC(C)(CO)CO)C(=O)Nc1cc(Cl)cc(Cl)c1 | 0.0988 |
| O=C(N[C@@H]1CN(Cc2ccoc2)C[C@@H]2CCCO[C@@H]21)C1CCC1 | -95.8 |
| O=S(=O)(NCC1CCOc2ccccc2C1)N1CCOCC1 (stereo not given) | -9.75 |
| CN1CCN(c2ccc(Cl)cc2NC(=O)c2ccco2)CC1 | -2.14 |
| CCN1CCN(CC(O)c2cc(Cl)ccc2Cl)CC1 (stereo not given) | 0.388 |
| CC(O)CN1CCC(CN(C)CCC(=O)NC2CCCC2)CC1 (stereo not given) | -0.663 |
| Cc1nccnc1N1CCC(Cc2ccccc2Cl)(C(=O)O)CC1 | 12.6 |
| Fc1cnc(N2CCCC3(CN(Cc4ccncc4)CCO3)C2)nc1 (stereo not given) | 3.34 |

| Compound | cytotoxicity at 10 µM [%] |
| --- | --- |
| O=C(c1noc2c1CCCC2)N1CCCC(c2nccs2)C1 (stereo not given) | -2.66 |
| CN(Cc1ccccc1)c1ncccc1CNC1CCSCC1 | -2.84 |
| CC(C)c1noc(CC[C@@H]2CCCN3CCCC[C@H]23)n1 | -0.143 |
| CSc1ccc(C(=O)C2CCCN(C(=O)CCn3cnnn3)C2)cc1 (stereo not given) | 6.03 |
| CC(C)N1CC2(CCCN(c3ccccn3)C2)CCC1=O (stereo not given) | -0.608 |
| Cc1cc(C)n(CC2CCCCN2CC(=O)Nc2nccs2)n1 (stereo not given) | 10.1 |
| COc1ccc(-c2cc(CC3(NCc4ccc(C)o4)COC3)no2)cc1 | -5.88 |
| CCc1noc(CN(Cc2cccs2)CC2CCCO2)n1 (stereo not given) | -8.66 |
| COc1cc(CNCC(O)c2ccc(F)cc2F)cc2c1OCO2 (stereo not given) | -1.37 |
| O=C(c1ccccn1)N1CCc2ncc(Cn3cccn3)n2CC1 | 5.44 |
| Cc1ncsc1CN1CCC2(CC1)CC(=O)N(Cc1ccc(Cl)cc1)C2 | 6.83 |
| Cc1cccc(CN2CC[C@@H]3[C@@H]2CCN3C(=O)c2ccno2)n1 | -18.2 |
| CCS(=O)(=O)N1CCC2(CCN(Cc3ccc(C)o3)C2)C1 (stereo not given) | -116 |
| CN(C)CCN1CC2(CCCN(c3ccc(Cl)cn3)C2)CCC1=O (stereo not given) | 2.69 |
| Cc1nnc(CN2CCCC2c2ccc3c(c2)OCCCO3)n1C (stereo not given) | 4.86 |
| CC(=O)NCC(=O)N1CCOC(c2cccc(N)n2)C1 (stereo not given) | -4.68 |
| O=S1(=O)CCC(S(=O)(=O)c2cccc(S(=O)(=O)N3CCCCCC3)c2)C1 (stereo not given) | -7.39 |
| COc1cccc(C(=O)NCC(c2cccn2C)N2CCCC2)c1OC (stereo not given) | -2.4 |
| CN1CCC(N(Cc2ccccc2)C(=O)c2ccn3cncc3c2)CC1 | 5.68 |
| Cc1ccc2c(c1)C(=O)NCC1(CCN(C(=O)c3sccc3C)CC1)O2 | -11.7 |
| CNC(=O)c1ccc(CN(C)c2ccc(C(F)(F)F)cn2)cc1 | 6.71 |
| Cc1ccn(Cc2nc(C(C)OCC(C)C)no2)c(=O)c1 (stereo not given) | 5.56 |

| Compound | cytotoxicity at 10 µM [%] |
| --- | --- |
| Cn1cc(CN2CCO[C@H]3CN(Cc4ccco4)C[C@H]32)cn1 | -140 |
| Cc1nc(N2CCCC2)ncc1-c1cc(O)nc(N2CCN(C)CC2)n1 | 2.6 |
| COCc1nn(C(C)C)c2c1CCN(Cc1ccccn1)C2 | 8.04 |
| COc1ccc(-c2nnc(CNCCn3cc(C)cn3)o2)cc1 | 1.32 |
| C[C@@H]1CN(C(=O)CCCN2CCOCC2)C[C@@]1(O)C1CC1 | 4.39 |
| O=C(CC1CC2(CCNCC2)c2ccccc21)NCC1CC1 (stereo not given) | -118 |
| OC(CN1CCC(c2ccn[nH]2)CC1)c1cc(F)ccc1F (stereo not given) | -12.3 |
| Cc1ccc(N2CCOC(C)(C(=O)N(C)C)C2)nn1 (stereo not given) | -4.43 |
| COCc1ccccc1CNC(=O)CNc1ccccc1C(C)=O | 3.49 |
| Cc1cccc(-c2noc(CN3CC(n4cccn4)C3)n2)c1 | -0.0158 |
| COCCN(Cc1cccc(OCCO)c1)Cc1ccccc1F | -9.53 |
| CN(CC(=O)NC(c1ccc(F)cc1)C(F)(F)F)S(C)(=O)=O (stereo not given) | -11.9 |
| COc1ccc(C(=O)Nc2cc(CC(C)C)nn2C)cc1 | -10.6 |
| CO[C@H]1COCCN(C(=O)c2cc(C)oc2C(F)(F)F)C1 | -12.1 |
| Cc1nc(CN2CCCN(CC(=O)N(C)C(C)(C)C#N)CC2)no1 | 9.5 |
| CCO[C@@H]1CCN(c2ccc(C)nn2)[C@@H]1Cc1cnn(C)c1 | 2.2 |
| CC(C)OCCN1CCC(Nc2ncc(Br)cn2)CC1 | 2.83 |
| Cc1ccc(CN2C[C@H](OCC3CCN(C)CC3)[C@H]3COC[C@H]32)o1 | 6.19 |
| CCS(=O)(=O)N1CCC2(CC1)CC(OCC1CC1)CO2 (stereo not given) | 7.92 |
| CN1CCOC(CNC(=O)CCCc2ccccc2)C1 (stereo not given) | -0.95 |
| COc1ccc2c(c1)CCCN2Cc1nc2c(cnn2C)c(=O)[nH]1 | -3.3 |
| COc1cccnc1NC(=O)COc1ccc(F)cc1F | 8.68 |
